Laboratory results taken from ChEMBL document CHEMBL4265871, “Novel alkylated azoles as potent antifungals” (Eur J Med Chem, 2017).
In brackets after ≈: the same amount, converted by molar mass.

Key:
[1] = Toxicity in human BEAS2B cells assessed as reduction in cell viability incubated for 24 hrs by resazurin dye based assay; settings: BEAS-2B cells
Outline: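 Toxicity tested in the nucleated lines A549 and BEAS-2B to give EC50 values. Selectivity index is EC50 against the mammalian line divided by the MIC against a given fungal strain.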

in vitro = settings: mouse, mouse erythrocytes
[2] = Selectivity index, ratio of EC50 for toxicity in human BEAS2B cells to MIC50 for antifungal activity against Candida albicans ATCC 64124; type: cell-based; settings: BEAS-2B cells, read-out: Selectivity Index
Outline: (§1)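 Selectivity index is the EC50 against the mammalian line (A549 or BEAS-2B) divided by the MIC against the given fungal strain.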

[3] = Selectivity index, ratio of EC50 for toxicity in human BEAS2B cells to MIC50 for antifungal activity against ITC and FLC-resistant Candida albicans ATCC 1237; type: cell-based; settings: BEAS-2B cells, read-out: Selectivity Index; outline: as §1
[4] = Selectivity index, ratio of EC50 for toxicity in human A549 cells to MIC50 for antifungal activity against Candida albicans ATCC 64124; type: cell-based; settings: read-out: Selectivity Index; outline: as §1
Nakaseomyces glabratus = assay: Antifungal activity against Candida glabrata ATCC 2001 incubated for 48 hrs by modified CLSI M27-A3 protocol based method; type: functional; settings: ATCC 2001, 48 h
[5] = Selectivity index, ratio of EC50 for toxicity in human A549 cells to MIC50 for antifungal activity against ITC and FLC-resistant Candida albicans ATCC MYA-90819; type: cell-based; settings: read-out: Selectivity Index; outline: as §1
Candida albicans [6] = assay: Antifungal activity against ITC and FLC-susceptible Candida albicans ATCC MYA-2876 incubated for 48 hrs by modified CLSI M27-A3 protocol based method; type: functional; settings: ATCC MYA-2876, 48 h
Outline: (§2)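 Because these Candida strains show trailing growth, MIC-2 was read, meaning 50% growth inhibition. Caspofungin and voriconazole were tested here; other controls came from earlier work.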

[7] = Selectivity index, ratio of […] for toxicity in human A549 cells to MIC50 for antifungal activity against Aspergillus flavus ATCC MYA-3631; type: cell-based; settings: read-out: Selectivity Index
Candida parapsilosis = assay: Antifungal activity against Candida parapsilosis ATCC 22019 incubated for 48 hrs by modified CLSI M27-A3 protocol based method; type: functional; settings: Lodderomyces parapsilosis, ATCC 22019, 48 h; read-out: MIC100
Outline: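 For C. albicans ATCC 10231, C. krusei ATCC 6258 and C. parapsilosis ATCC 22019, MIC-0 was read, meaning complete growth inhibition. For azole controls, MIC-2 (50% growth inhibition) was reported instead. Caspofungin and voriconazole were tested here; other controls came from earlier work.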

[8] = Selectivity index, ratio of EC50 for toxicity in human A549 cells to MIC50 for antifungal activity against ITC and FLC-resistant Candida albicans ATCC 1237; type: cell-based; settings: read-out: Selectivity Index; outline: as §1
[9] = Selectivity index, ratio of EC50 for toxicity in human A549 cells to MIC50 for antifungal activity against ITC and FLC-susceptible Candida albicans ATCC MYA-2310; type: cell-based; settings: read-out: Selectivity Index; outline: as §1
[10] = Selectivity index, ratio of EC50 for toxicity in human BEAS2B cells to MIC50 for antifungal activity against ITC and FLC-susceptible Candida albicans ATCC MYA-2876; type: cell-based; settings: BEAS-2B cells, read-out: Selectivity Index
Outline: (§3)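 Ratio of the compound's EC50 against BEAS-2B cells to its MIC against the named C. albicans strain. […] For C. albicans strains other than ATCC 10231, trailing growth meant MIC-2 was taken, meaning 50% growth inhibition.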

Candida albicans [11] = assay: Antifungal activity against ITC and FLC-susceptible Candida albicans ATCC MYA-2310 incubated for 48 hrs by modified CLSI M27-A3 protocol based method; type: functional; settings: ATCC MYA-2310, 48 h
[12] = Selectivity index, ratio of EC50 for toxicity in human A549 cells to MIC50 for antifungal activity against Candida krusei ATCC 6258
[13] = Selectivity index, ratio of EC50 for toxicity in human BEAS2B cells to MIC100 for antifungal activity against Candida albicans ATCC 10231; type: cell-based; settings: BEAS-2B cells, read-out: Selectivity Index; outline: as §1
[14] = Hemolytic activity in mouse erythrocytes assessed as hemolysis level at 1.95 ug/ml incubated for 1 hr at 37 degC; type: ADME, cell-based, Erythrocyte; settings: read-out: Activity
Outline: (§4)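 Mouse erythrocytes incubated 1 h at 37 °C with test agents over 1.95 to 125 µg/mL. Percent lysis is read for each concentration.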

[15] = Selectivity index, ratio of EC50 for toxicity in human BEAS2B cells to MIC50 for antifungal activity against ITC and FLC-resistant Candida albicans ATCC MYA-90819; type: cell-based; settings: BEAS-2B cells, read-out: Selectivity Index; outline: as §3
Aspergillus nidulans = assay: Antifungal activity against Aspergillus nidulans ATCC 38163 incubated for 48 hrs by CLSI M38-A2 protocol based method; type: functional; settings: ATCC 38163, 48 h, read-out: MIC100
Candida albicans [16] = assay: Antifungal activity against ITC and FLC-resistant Candida albicans ATCC 1237 incubated for 48 hrs by modified CLSI M27-A3 protocol based method; type: functional; settings: ATCC 1237, 48 h; outline: as §2
[17] = Hemolytic activity in mouse erythrocytes assessed as hemolysis level at 125 ug/ml incubated for 1 hr at 37 degC; type: ADME, cell-based, Erythrocyte; settings: read-out: Activity; outline: as §4
[18] = Hemolytic activity in mouse erythrocytes assessed as hemolysis level at 7.8 ug/ml incubated for 1 hr at 37 degC; type: ADME, cell-based, Erythrocyte; settings: read-out: Activity; outline: as §4
[19] = Selectivity index, ratio of […] for toxicity in human BEAS2B cells to MIC50 for antifungal activity against Aspergillus terreus ATCC MYA-3633; type: cell-based; settings: BEAS-2B cells, read-out: Selectivity Index
[20] = Selectivity index, ratio of EC50 for toxicity in human A549 cells to MIC50 for antifungal activity against Candida glabrata ATCC 2001; type: cell-based; settings: read-out: Selectivity Index; outline: as §1
[21] = Selectivity index, ratio of […] for toxicity in human BEAS2B cells to MIC50 for antifungal activity against Aspergillus nidulans ATCC 38163; type: cell-based; settings: BEAS-2B cells, read-out: Selectivity Index
[22] = Selectivity index, ratio of EC50 for toxicity in human A549 cells to MIC50 for antifungal activity against ITC and FLC-resistant Candida albicans ATCC MYA-1003; type: cell-based; settings: read-out: Selectivity Index; outline: as §1
[23] = Hemolytic activity in mouse erythrocytes assessed as hemolysis level at 15.6 ug/ml incubated for 1 hr at 37 degC; type: ADME, cell-based, Erythrocyte; settings: read-out: Activity; outline: as §4
[24] = Selectivity index, ratio of […] for toxicity in human A549 cells to MIC50 for antifungal activity against Aspergillus nidulans ATCC 38163; type: cell-based; settings: read-out: Selectivity Index
[25] = Selectivity index, ratio of EC50 for toxicity in human A549 cells to MIC for antifungal activity against Candida parapsilosis ATCC 22019
Candida albicans [26] = assay: Antifungal activity against ITC and FLC-resistant Candida albicans ATCC MYA-1003 incubated for 48 hrs by modified CLSI M27-A3 protocol based method; type: functional; settings: ATCC MYA-1003, 48 h; outline: as §2
[27] = Selectivity index, ratio of EC50 for toxicity in human BEAS2B cells to MIC for antifungal activity against Candida parapsilosis ATCC 22019; settings: BEAS-2B cells
Aspergillus flavus = assay: Antifungal activity against Aspergillus flavus ATCC MYA-3631 incubated for 48 hrs by CLSI M38-A2 protocol based method; type: functional; settings: ATCC MYA-3631, 48 h, read-out: MIC100

Structure (SMILES)	EC50 at 24 h [1] [µg/mL]	hemolysis at 1 h, 62.5 ug/ml (in vitro) [%]	selectivity ratio [2]	selectivity ratio [3]	selectivity ratio [4]	MIC50 (Nakaseomyces glabratus) [µM]	selectivity ratio [5]	MIC50 (Candida albicans [6]) [µM]	selectivity ratio [7]	MIC (Candida parapsilosis) [µM]	selectivity ratio [8]	selectivity ratio [9]	selectivity ratio [10]	MIC50 (Candida albicans [11]) [µM]	selectivity ratio [12]	selectivity ratio [13]	hemolysis at 1 h, 1.95 ug/ml [14] [%]	selectivity ratio [15]	MIC (Aspergillus nidulans) [µM]	MIC50 (Candida albicans [16]) [µM]	other results
CCCCCCC(O)(Cn1cncn1)c1ccc(Cl)cc1 (centres undefined)	> 31.3	83.9	1	8	1	> 102	10	25.3 (≈ 7.79 µg/mL)	1	> 102	10	1	4	102 (≈ 31.3 µg/mL)	19	16	0	8	12.7 (≈ 3.91 µg/mL)	12.7 (≈ 3.91 µg/mL)	hemolysis at 1 h, 125 ug/ml [17]: 102%; hemolysis at 1 h, 7.8 ug/ml [18]: 0%; selectivity ratio [19]: 2; selectivity ratio [20]: 1; selectivity ratio [21]: 8; selectivity ratio [22]: 19; hemolysis at 1 h, 15.6 ug/ml [23]: 0%; selectivity ratio [24]: 10; selectivity ratio [25]: 1; MIC50 (Candida albicans [26]): 6.3 µM (≈ 1.94 µg/mL); selectivity ratio [27]: 1; MIC (Aspergillus flavus): > 102 µM
CCCCCCC(O)(Cn1cncn1)c1ccc(F)cc1 (centres undefined)	> 31.3	7	1	1	1	26.8 (≈ 7.81 µg/mL)	32	26.8 (≈ 7.81 µg/mL)	1	1.6 (≈ 0.466 µg/mL)	1	4	4	26.8 (≈ 7.81 µg/mL)	32	2	0	32	6.7 (≈ 1.95 µg/mL)	107 (≈ 31.3 µg/mL)	hemolysis at 1 h, 125 ug/ml [17]: 24.1%; hemolysis at 1 h, 7.8 ug/ml [18]: 5.2%; selectivity ratio [19]: 2; selectivity ratio [20]: 4; selectivity ratio [21]: 16; selectivity ratio [22]: 4; hemolysis at 1 h, 15.6 ug/ml [23]: 0%; selectivity ratio [24]: 16; selectivity ratio [25]: 65; MIC50 (Candida albicans [26]): 26.8 µM (≈ 7.81 µg/mL); selectivity ratio [27]: 65; MIC (Aspergillus flavus): > 107 µM
